The term inhibition in vivo denotes the change of the read-out against control, counted positive when it falls. By ED50 is commonly meant the midpoint of the dose-response relation. Read a high ED50 as weaker potency. As a reminder, the Inhibition is the percentage by which the read-out fell short of the control. Low values mean little suppression, high ones strong suppression.

The nature of assay [1]: Percent reduction of liver cholesterol ester levels after po administration of compound in cholesterol fed hamsters at a dose 10 mg/kg/day. In kind it is functional. The conditions noted are these: Cricetulus griseus. In a few lines: (§1)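 Cholesterol-fed hamsters were dosed orally for 7 days, with doses in mg/kg/day. The value is % inhibition at the stated dose, or an ED50 in mg/kg/day, with n = 4 animals per compound.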

A short description of assay [2]: Ability to inhibit liver cholesterol ester was determined in cholesterol fed hamsters. In kind it is functional, Cricetulus griseus. The procedure, abridged: as §1
Assay [3] in a line: Percent reduction of liver cholesterol ester levels after po administration of compound in cholesterol fed hamsters at a dose 1 mg/kg/day. The conditions noted are these: for inhibition in vivo at 1 mg/kg/day: Cricetulus griseus, Liver, po. It counts as functional, Cricetulus griseus. In a few lines: as §1
Assay [4] in a line: Percent reduction of liver cholesterol ester levels after po administration of compound in cholesterol fed hamsters at a dose 3 mg/kg/day. It counts as functional. The following applies: Cricetulus griseus. The procedure, abridged:
as §1

Assay [5] can be described thus: Percent reduction of liver cholesterol ester levels after po administration of compound in cholesterol fed hamsters at a dose 25 mg/kg/day. It counts as functional. The following applies: Cricetulus griseus. In a few lines:
(§2)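 Cholesterol-fed hamsters received the compound orally once daily for 7 days, with dose expressed as mg/kg/day. Four animals per compound. Values are reported as % inhibition at the given dose, or as an ED50 in mg/kg/day.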

Assay [6] in a line: Percent reduction of Liver cholesterol ester levels after peroral administration in cholesterol fed hamsters. It counts as functional, Cricetulus griseus. In a few lines:
as §1

Assay [7] in a line: Percent reduction of Liver cholesterol ester levels after peroral administration in cholesterol fed hamsters at a dose 10 mg/kg/day. In kind it is functional. The conditions noted are these: Cricetulus griseus, route oral. The procedure, abridged:
as §1

The nature of assay [8]: Percent reduction of liver cholesterol ester levels after po administration of compound in cholesterol fed hamsters. It counts as functional, Cricetulus griseus. The procedure, abridged:
as §2

Turning to `COc1ccc([C@H]2C(SCCc3ccccc3)C(=O)N2c2ccccc2)cc1` (stereo partly specified), in assay [1], the inhibition in vivo at 10 mg/kg/day was -31%.

Take `COc1ccc([C@@H]2[C@H]([S+]([O-])CCc3ccccc3)C(=O)N2c2ccccc2)cc1` (stereo partly specified): in assay [2], the 50% effect level (ED50) was put at a dose of 0.58 mg/kg/day. Also, the inhibition in vivo at 1 mg/kg/day in assay [3] stood at 58%. Besides, the inhibition in vivo at 3 mg/kg/day in assay [4] is 78%.

With `COc1ccc([C@@H]2[C@@H](P(=O)(O)CCc3ccccc3)C(=O)N2c2ccccc2)cc1`, the inhibition in vivo at 25 mg/kg/day in assay [5] amounted to 0%.

Regarding `COc1ccc([C@@H]2[C@H](SCCc3ccccc3)C(=O)N2c2ccccc2)cc1`, the inhibition in vivo at 10 mg/kg/day in assay [1] came out at 31%.

On to `COc1ccc([C@@H]2C(SCCc3ccccc3)C(=O)N2c2ccccc2)cc1` (stereo partly specified), for which the inhibition in vivo at 25 mg/kg/day in assay [5] came to 97%.

With `COc1ccc([C@@H]2[C@H](C(O)CCc3ccccc3)C(=O)N2c2ccccc2)cc1` (stereo partly specified), in assay [6], the ED50 is 0.4 mg/kg/day.

For the compound `COc1ccc([C@@H]2[C@@H](CCP(=O)(OC)c3ccccc3)C(=O)N2c2ccccc2)cc1` (stereo partly specified), in assay [5], the inhibition in vivo at 25 mg/kg/day is 0%.

For the compound `COc1ccc([C@@H]2[C@@H](CCP(=O)(O)c3ccccc3)C(=O)N2c2ccccc2)cc1`, the inhibition in vivo at 25 mg/kg/day in assay [5] amounted to 0%.

In assay [6], `COc1ccc([C@@H]2[C@@H](CCC(O)c3ccccc3)C(=O)N2c2ccccc2)cc1` (stereo partly specified) returned a median effective dose (ED50) of 0.9 mg/kg/day.

In the case of `COc1ccc([C@@H]2[C@@H](CCS(=O)(=O)c3ccccc3)C(=O)N2c2ccccc2)cc1`, the inhibition in vivo at 10 mg/kg/day in assay [1] is 23%.

In the case of `COc1ccc([C@@H]2[C@@H](CCSc3ccccc3)C(=O)N2c2ccccc2)cc1`, the inhibition in vivo at 10 mg/kg/day in assay [7] came to 0%.

With `O=C1[C@H]([S+]([O-])CCc2ccccc2)[C@@H](c2ccc(O)cc2)N1c1ccc(F)cc1` (stereo partly specified), the inhibition in vivo at 1 mg/kg/day in assay [3] came to 82%. In assay [1], the inhibition in vivo at 10 mg/kg/day worked out at 56%.

`COc1ccc([C@@H]2[C@@H](CC[S+]([O-])c3ccccc3)C(=O)N2c2ccccc2)cc1` (stereo partly specified): the inhibition in vivo at 10 mg/kg/day in assay [1] turned out to be 21%.

As to `O=C1[C@H](SCCc2ccccc2)[C@@H](c2ccc(O)cc2)N1c1ccc(F)cc1`, in assay [3], the inhibition in vivo at 1 mg/kg/day stood at 83%.

With `COc1ccc([C@@H]2C([S+]([O-])CCc3ccccc3)C(=O)N2c2ccccc2)cc1` (stereo partly specified), the ED50 in assay [2] worked out at 0.59 mg/kg/day. Also, the inhibition in vivo at 25 mg/kg/day in assay [5] was determined as 97%.

In turn, `COc1ccc([C@@H]2[C@@H](P(=O)(CCc3ccccc3)OC)C(=O)N2c2ccccc2)cc1` (stereo partly specified) showed an Inhibition in assay [8] of 0%.

Turning to `O=C1[C@@H](SCCc2ccccc2)[C@@H](c2ccc(O)cc2)N1c1ccc(F)cc1`, the inhibition in vivo at 1 mg/kg/day in assay [3] was found to be 0%.

Regarding `COc1ccc([C@@H]2C(S(=O)(=O)CCc3ccccc3)C(=O)N2c2ccccc2)cc1` (stereo partly specified), the inhibition in vivo at 25 mg/kg/day in assay [5] was 54%.

`COc1ccc([C@@H]2[C@@H](SCCc3ccccc3)C(=O)N2c2ccccc2)cc1` came in with a median effective dose (ED50) in assay [2] of 0.13 mg/kg/day. In assay [3], the inhibition in vivo at 1 mg/kg/day came out at 89%.

The compound `COc1ccc([C@@H]2[C@@H]([S+]([O-])CCc3ccccc3)C(=O)N2c2ccccc2)cc1` (stereo in doubt; 26) registered a 50% effective dose (ED50) in assay [2] of 0.9 mg/kg/day. In assay [3], the Inhibition worked out at 58%.

The compound `COc1ccc([C@@H]2[C@@H]([S+]([O-])CCc3ccccc3)C(=O)N2c2ccccc2)cc1` (stereo in doubt; 27) yielded a 50% effective dose (ED50) in assay [2] of 0.21 mg/kg/day. Besides, the Inhibition in assay [3] worked out at 82%.

For the compound `O=C1[C@@H]([S+]([O-])CCc2ccccc2)[C@@H](c2ccc(O)cc2)N1c1ccc(F)cc1` (stereo in doubt; 37), in assay [3], the inhibition in vivo at 1 mg/kg/day was 40%.

For `O=C1[C@@H]([S+]([O-])CCc2ccccc2)[C@@H](c2ccc(O)cc2)N1c1ccc(F)cc1` (stereo in doubt; 38), the Inhibition in assay [3] amounted to 42%.

In assay [6], `COc1ccc([C@@H]2[C@@H](CCCc3ccccc3)C(=O)N2c2ccc(OC)cc2)cc1` [SCH-48461] came in with a median effective dose (ED50) of 2.2 mg/kg/day.

The values above are taken from ChEMBL document CHEMBL1131599, “Synthesis of C3 heteroatom-substituted azetidinones that display potent cholesterol absorption inhibitory activity” (1998).
